Blank lines part the entries; values can stand above or below the compound they belong to. Activity calls are given as the source filed them.
Key:
Rattus norvegicus [1] = species on record: Rattus norvegicus; assay: Complete remission of DMBA-induced hormone-dependent mammary carcinoma tumors in rats at 4.5 mg; assay type: functional
Procedure, shortened: (§1)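 Female SD rats bearing DMBA-induced, hormone-dependent mammary adenocarcinoma, with at least one tumor >140 mm², were grouped in tens. Dosing was sc per kg body weight: a single dose daily Monday–Thursday and a double dose Friday. Ovariectomy served as the comparison arm. Complete remission was defined as a tumor no longer palpable. Body weight and tumor area changes were also recorded.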

Rattus norvegicus [2] = species on record: Rattus norvegicus; assay: Percent change in DMBA-induced hormone-dependent mammary carcinoma tumor area at 9 mg after 28 days; assay type: functional
Procedure, shortened: (§2)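 DMBA-induced, hormone-dependent mammary adenocarcinoma in SD rats. Rats bearing at least one tumor >140 mm² were placed in groups of ten. Compound was given sc as a single dose (mg/kg) daily Monday–Thursday and a double dose on Friday. Tumors were counted at the start and as new tumors; responses were scored as complete remission (not palpable), partial remission (≥50% reduction), no change or progression. Tumor area and body weight were recorded as % change.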

Rattus norvegicus [3] = species on record: Rattus norvegicus; assay: Final number of DMBA-induced hormone-dependent mammary carcinoma tumors in rats at 9 mg; assay type: functional
Procedure, shortened: (§3)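 Sprague-Dawley rats carrying DMBA-induced, hormone-dependent mammary adenocarcinoma, at least one tumor >140 mm², were placed in groups of ten. Compounds were given sc, with doses in mg/kg: a single daily dose Monday to Thursday and a double dose on Friday. Ovariectomy served as a comparator group. New tumors arising during the test were counted.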

Rattus norvegicus [4] = species on record: Rattus norvegicus; assay: Partial remission of DMBA-induced hormone-dependent mammary carcinoma tumors in rats at 9 mg; assay type: functional; procedure, shortened: as §2
Rattus norvegicus [5] = species on record: Rattus norvegicus; assay: Percent unchanged tumor size of DMBA-induced hormone-dependent mammary carcinoma tumors in rats at 2.25 mg; assay type: functional
Rattus norvegicus [6] = species on record: Rattus norvegicus; assay: Percent unchanged tumor size of DMBA-induced hormone-dependent mammary carcinoma tumors in rats at 4.5 mg; assay type: functional
Rattus norvegicus [7] = species on record: Rattus norvegicus; assay: Progression of DMBA-induced hormone-dependent mammary carcinoma tumors in rats at 9 mg; assay type: functional
Rattus norvegicus [8] = species on record: Rattus norvegicus; assay: Initial tumor number of DMBA-induced hormone-dependent mammary carcinoma in rats at 2.25 mg; assay type: functional; procedure, shortened: as §2
Rattus norvegicus [9] = species on record: Rattus norvegicus; assay: Initial tumor number of DMBA-induced hormone-dependent mammary carcinoma in rats at 4.5 mg; assay type: functional; procedure, shortened: as §2
Mus musculus [10] = species on record: Mus musculus; assay: Vaginal cornification test in mice at 0.1 ug; predominant cellular component leucocytes (diestrus); assay type: functional, organism-based
[11] = biological target: T1, Estrogen receptor (Mus musculus) (UniProt O08537+P19785); assay: Antiestrogenic activity in uterotrophic test in mice at 50 ug; assay type: functional
T1 sequence (O08537 whole entry, looked up): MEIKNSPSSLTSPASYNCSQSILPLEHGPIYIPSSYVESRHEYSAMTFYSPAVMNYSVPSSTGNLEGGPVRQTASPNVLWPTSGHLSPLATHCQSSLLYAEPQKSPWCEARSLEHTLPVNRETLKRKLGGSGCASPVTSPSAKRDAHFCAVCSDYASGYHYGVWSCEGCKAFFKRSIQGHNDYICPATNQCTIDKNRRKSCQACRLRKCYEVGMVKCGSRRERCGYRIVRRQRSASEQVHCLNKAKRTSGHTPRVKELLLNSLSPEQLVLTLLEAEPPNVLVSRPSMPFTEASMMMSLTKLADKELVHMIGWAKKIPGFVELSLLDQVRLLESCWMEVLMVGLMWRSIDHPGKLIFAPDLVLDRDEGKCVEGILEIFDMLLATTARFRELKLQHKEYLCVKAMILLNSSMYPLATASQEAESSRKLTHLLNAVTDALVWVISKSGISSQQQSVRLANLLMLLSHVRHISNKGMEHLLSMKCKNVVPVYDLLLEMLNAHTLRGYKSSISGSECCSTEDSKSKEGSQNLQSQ
T1 sequence (P19785 whole entry, looked up): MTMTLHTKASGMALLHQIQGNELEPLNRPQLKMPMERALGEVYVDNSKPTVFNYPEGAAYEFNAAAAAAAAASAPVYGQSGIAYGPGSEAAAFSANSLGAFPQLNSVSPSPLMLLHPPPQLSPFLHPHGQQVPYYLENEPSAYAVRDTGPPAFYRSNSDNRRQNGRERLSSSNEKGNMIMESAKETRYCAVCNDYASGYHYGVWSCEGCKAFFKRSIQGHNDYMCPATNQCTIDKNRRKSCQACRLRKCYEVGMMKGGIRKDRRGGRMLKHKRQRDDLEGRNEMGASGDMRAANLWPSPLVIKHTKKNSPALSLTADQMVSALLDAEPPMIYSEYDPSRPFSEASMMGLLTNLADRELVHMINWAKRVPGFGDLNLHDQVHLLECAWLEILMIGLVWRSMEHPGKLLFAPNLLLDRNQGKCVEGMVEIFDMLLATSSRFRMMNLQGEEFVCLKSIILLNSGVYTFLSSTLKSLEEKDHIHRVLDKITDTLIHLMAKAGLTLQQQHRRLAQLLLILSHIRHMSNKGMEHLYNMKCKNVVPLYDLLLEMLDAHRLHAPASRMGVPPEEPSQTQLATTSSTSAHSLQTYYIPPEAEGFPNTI
Procedure, shortened: (§4)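 Immature female NMRI mice, 20 days old (14.5 ± 1.2 g), randomly grouped 10 per group. Each received a daily sc injection for 3 days of 0.1 mL olive oil solution containing test compound, together with estrone to stimulate uterine growth. Uteri were removed 24 h after the last injection and weighed. Results are reported as % inhibition of the estrone-stimulated uterine weight gain, mean ± SD.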

[12] = biological target: T1, Estrogen receptor (Mus musculus); assay: Estrogenic activity in uterotrophic test in mice at 0 ug; assay type: functional
Procedure, shortened: (§5)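 Uterine growth stimulation in immature female NMRI mice, 20 days old (14.5 ± 1.2 g), 10 per group. Test compound in 0.1 mL olive oil was given sc daily for 3 days. Uteri were excised 24 h after the final injection and weighed. Effect is reported as mean ± SD.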

[13] = biological target: T1, Estrogen receptor (Mus musculus); assay: Estrogenic activity in uterotrophic test in mice at 1500 ug; assay type: functional; procedure, shortened: as §5
Rattus norvegicus [14] = species on record: Rattus norvegicus; assay: Percent change in DMBA-induced hormone-dependent mammary carcinoma tumor area at 4.5 mg after 28 days; assay type: functional; procedure, shortened: as §2
Rattus norvegicus [15] = species on record: Rattus norvegicus; assay: Percent change in DMBA-induced hormone-dependent mammary carcinoma tumor area in ovariectomised rats after 28 days; assay type: functional
Procedure, shortened: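 DMBA-induced, hormone-dependent mammary adenocarcinoma in SD rats, with ovariectomy as the treatment. Rats bearing at least one tumor >140 mm² were placed in groups of ten. Tumors were counted at the start and as new tumors. Responses were scored as complete remission, partial remission (≥50% size reduction), no change or progression, with % change in tumor area and body weight.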

Rattus norvegicus [16] = species on record: Rattus norvegicus; assay: Complete remission of DMBA-induced hormone-dependent mammary carcinoma tumors in rats at 4 mg; assay type: functional; procedure, shortened: as §1
Rattus norvegicus [17] = species on record: Rattus norvegicus; assay: Final number of DMBA-induced hormone-dependent mammary carcinoma tumors in rats at 2 mg; assay type: functional; procedure, shortened: as §3
Rattus norvegicus [18] = species on record: Rattus norvegicus; assay: Partial remission of DMBA-induced hormone-dependent mammary carcinoma tumors in rats at 1 mg; assay type: functional; procedure, shortened: as §2
Rattus norvegicus [19] = species on record: Rattus norvegicus; assay: Partial remission of DMBA-induced hormone-dependent mammary carcinoma tumors in rats at 4 mg; assay type: functional; procedure, shortened: as §2
Rattus norvegicus [20] = species on record: Rattus norvegicus; assay: Percent change in body weight DMBA-induced hormone-dependent mammary carcinoma tumors in rats at 4 mg for 7 days; assay type: functional
Rattus norvegicus [21] = species on record: Rattus norvegicus; assay: Percent unchanged tumor size of DMBA-induced hormone-dependent mammary carcinoma tumors in rats at 2 mg; assay type: functional
Rattus norvegicus [22] = species on record: Rattus norvegicus; assay: Percent unchanged tumor size of DMBA-induced hormone-dependent mammary carcinoma tumors in rats at 4 mg; assay type: functional
Rattus norvegicus [23] = species on record: Rattus norvegicus; assay: Progression of DMBA-induced hormone-dependent mammary carcinoma tumors in rats at 1 mg; assay type: functional
Rattus norvegicus [24] = species on record: Rattus norvegicus; assay: Complete remission of DMBA-induced hormone-dependent mammary carcinoma tumors in rats at 1 mg; assay type: functional; procedure, shortened: as §1
Mus musculus [25] = species on record: Mus musculus; assay: Vaginal cornification test in mice at 25 ug; predominant cellular component leucocytes (diestrus); assay type: functional, organism-based
Mus musculus [26] = species on record: Mus musculus; assay: Predominant components of vaginal smear at a compound concentration of 500 ug was determined using vaginal cornification test; leucocytes (</= 50%), nucleated and cornified, nucleated cellscharacteristic of antiestrogens; assay type: functional, organism-based
Mus musculus [27] = species on record: Mus musculus; assay: Vaginal cornification test in mice at 5 ug; predominant cellular component leucocytes (diestrus); assay type: functional, organism-based
Procedure, shortened: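 Female NMRI mice (~15 g) were ovariectomized; castration was confirmed at 10 days by leucocyte smears. Mice were primed with estradiol 3-benzoate 0.2 μg, and only responders showing estrus were kept. Groups of three received sc test compound in 0.1 mL olive oil daily for 3 days. Saline vaginal smears were taken 6, 24, 30, 48 and 54 h after the last dose and scored by Allen-Doisy.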

[28] = biological target: T1, Estrogen receptor (Mus musculus); assay: Antiestrogenic activity in uterotrophic test in mice at 0 ug (experiment 2); assay type: functional; procedure, shortened: as §4
[29] = biological target: T1, Estrogen receptor (Mus musculus); assay: Estrogenic activity in uterotrophic test in mice at 24 ug (experiment 2); assay type: functional; procedure, shortened: as §5
[30] = biological target: T1, Estrogen receptor (Mus musculus); assay: Estrogenic activity in uterotrophic test in mice at 0 ug (experiment 1); assay type: functional; procedure, shortened: as §5
[31] = biological target: T1, Estrogen receptor (Mus musculus); assay: Estrogenic activity in uterotrophic test in mice at 8 ug (experiment 1); assay type: functional
Procedure, shortened: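 Immature (20-day-old) female NMRI mice, 14.5 ± 1.2 g, randomized into groups of 10. Given the test compound sc daily for 3 days in 0.1 mL olive oil. Uteri removed 24 h after the last injection; uterine weight taken as the read-out, means ± SD. Dose in μg.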

Rattus norvegicus [32] = species on record: Rattus norvegicus; assay: Percent change in body weight DMBA-induced hormone-dependent mammary carcinoma tumors in rats at 2 mg for 7 days; assay type: functional
Procedure, shortened: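 Sprague-Dawley rats with DMBA-induced, hormone-dependent mammary adenocarcinoma; animals with at least one tumor over 140 mm² were grouped in tens. Dosed subcutaneously in mg/kg body weight: a single daily dose Monday to Thursday, doubled on Friday. Percent change in body weight was recorded over the test alongside tumor area and remission counts, with untreated controls.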

[33] = biological target: T1, Estrogen receptor (Mus musculus); assay: Inhibitory activity in mouse uterine weight test at 5 ug (experiment 1); assay type: functional
Procedure, shortened: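 Antiuterotrophic (Dorfman) assay in immature 20-day-old female NMRI mice, groups of 10. Uterine growth was stimulated with estrone (0.1 μg) and the test compound was given alongside it, sc daily for 3 days in 0.1 mL olive oil. Uteri were taken 24 h after the last dose. Uterine weight is reported as means ± SD and inhibition as % of the estrone-stimulated response.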

Effect [11]: 25.9
Effect [12]: 11.4
Effect [13]: 28
Compound: CCCC(c1cccc(O)c1)C(CCC)c1cccc(O)c1 (stereo not drawn)
Tumors (Rattus norvegicus [1]): 23%
Change (Rattus norvegicus [2]): -24%
No. of tumors (Rattus norvegicus [3]): 1
Tumors (Rattus norvegicus [4]): 22%
Tumors (Rattus norvegicus [5]): 13%
Tumors (Rattus norvegicus [6]): 27%
Tumors (Rattus norvegicus [7]): 17%
No. of tumors (Rattus norvegicus [8]): 22
No. of tumors (Rattus norvegicus [9]): 16
Activity (Mus musculus [10]): inactive
Change (Rattus norvegicus [14]): 109%
Change (Rattus norvegicus [15]): -99%

Effect [28]: 10
Effect [29]: 18.5
Effect [30]: 10.7
Effect [31]: 14.4
inhibition [33]: 53%
Compound: CCC(c1cccc(O)c1)C(CC)c1cccc(O)c1 (stereo in doubt; 20)
Tumors (Rattus norvegicus [16]): 46%
No. of tumors (Rattus norvegicus [17]): 23
Tumors (Rattus norvegicus [18]): 15%
Tumors (Rattus norvegicus [19]): 25%
Change (Rattus norvegicus [20]): -5.3%
Tumors (Rattus norvegicus [21]): 30%
Tumors (Rattus norvegicus [22]): 19%
Tumors (Rattus norvegicus [23]): 29%
Tumors (Rattus norvegicus [24]): 21%
Activity (Mus musculus [25]): inactive
Activity (Mus musculus [26]): Weak activity
Activity (Mus musculus [27]): inactive
Change (Rattus norvegicus [32]): -1.5%

Source: ChEMBL document CHEMBL1121898, “Potential antiestrogens. Synthesis and evaluation of mammary tumor inhibiting activity of 1,2-dialkyl-1,2-bis(3'-hydroxyphenyl)ethanes” (1981)
